Here are results for nine compounds from ChEMBL document CHEMBL1667754, “Synthesis and biological activity of pyrazolothienotetrahydroisoquinoline and [1,2,4]triazolo[3,4-a]thienotetrahydroisoquinoline derivatives” (2011).

Test [1] concerns Staphylococcus aureus. In words: Antibacterial activity against Staphylococcus aureus at 200 ug/disc by disc diffusion assay. For orientation: A growth-free zone around the sample is the usual read-out of agar diffusion tests.
Test [2] deals with Micrococcus luteus. The experiment in a line: Antibacterial activity against Micrococcus luteus at 50 uL/well by well diffusion assay. In kind it is functional. In a few lines:
(§1)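 Bauer-type diffusion assay. Test compounds were at 2% in DMSO. The read-out was the diameter (mm) of the inhibition zone, with chloramphenicol as the reference agent.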

For test [3], the system named is Candida albicans. In words: Antifungal activity against Candida albicans at 200 ug/disc by disc diffusion assay.
Test [4] concerns Trichophyton rubrum. In words: Antifungal activity against Trichophyton rubrum at 50 uL/well by well diffusion assay. The format is functional. The procedure, abridged: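 Agar discs (10 mm) carrying spores and hyphae were shaken in sterile distilled water. 1 mL of the spore suspension was plated and mixed with 15 mL molten SDA, then left to set. Compounds were at 2% in DMSO, applied per Bauer's diffusion method. The read-out was the inhibition zone (mm).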

The test system of test [5] is Scopulariopsis brevicaulis. In words: Antifungal activity against Scopulariopsis brevicaulis at 2% by disc diffusion assay.
The test system of test [6] is Escherichia coli. In words: Antibacterial activity against Escherichia coli at 50 uL/well by well diffusion assay. The format is functional. The procedure, abridged:
as §1

Test [7] concerns Geotrichum candidum. The experiment in a line: Antifungal activity against Geotrichum candidum at 2% by disc diffusion assay.
Test [8] deals with Bacillus cereus. In words: Antibacterial activity against Bacillus cereus at 200 ug/disc by disc diffusion assay.
In test [9] the test system is Fusarium oxysporum. In words: Antifungal activity against Fusarium oxysporum at 2% by disc diffusion assay.
In test [10] the test system is Aspergillus niger. In words: Antifungal activity against Aspergillus niger at 2% by disc diffusion assay.
Test [11] relates to Serratia marcescens. The experiment in a line: Antibacterial activity against Serratia marcescens at 200 ug/disc by disc diffusion assay.
Test [12] relates to Aspergillus flavus. The experiment in a line: Antifungal activity against Aspergillus flavus at 2% by disc diffusion assay.
Test [13] relates to Pseudomonas aeruginosa. The experiment in a line: Antibacterial activity against Pseudomonas aeruginosa at 200 ug/disc by disc diffusion assay.

For the compound `N#Cc1c2c(c(NN)[nH]c1=S)CCCC2`, the “diameter of the inhibition zone (DIZ)” value is recorded as 11 mm in test [1]; 14 mm in [2]; 12 mm in test [3]; 17 mm in test [4]; 0 mm in test [5]; 14 mm in test [6]. In addition, the “diameter of the inhibition zone (DIZ)” value in test [7] stood at 0 mm; in test [8] it was 20 mm; in [9], 13 mm; in test [10], 12 mm; in [11], 0 mm; in [12], 10 mm. Besides, in test [13], the “diameter of the inhibition zone (DIZ)” value turned out to be 0 mm.
For `N#Cc1c2c(c3[nH]ncn3c1=S)CCCC2`, the “diameter of the inhibition zone (DIZ)” value in [1] is 8 mm; in test [2] it was 12 mm; in test [3] it was 10 mm; in [4] it was 0 mm; in [5], 0 mm; in test [6] it was 10 mm. In addition, the “diameter of the inhibition zone (DIZ)” value in test [7] is 0 mm; in test [8] it was 15 mm; in test [9], 0 mm; in test [10] it was 0 mm; in [11] it was 10 mm; in test [12], 0 mm. Also, in test [13], the “diameter of the inhibition zone (DIZ)” value was 0 mm.
Consider `CCOC(=O)CSc1nc(-n2nc(C)cc2C)c2c(c1C#N)CCCC2`, for which the “diameter of the inhibition zone (DIZ)” value in test [1] amounted to 7 mm; in test [2] it was 0 mm; in test [3], 0 mm; in [4], 0 mm; in test [5], 0 mm; in [6] it was 10 mm. Moreover, the “diameter of the inhibition zone (DIZ)” value in test [7] is given as 10 mm; in [8] it was 0 mm; in [9], 0 mm; in test [10] it was 0 mm; in test [11], 10 mm; in test [12], 0 mm. The “diameter of the inhibition zone (DIZ)” value in test [13] is 0 mm.
`N#Cc1c(SCC(N)=O)nc(NN)c2c1CCCC2`: the “diameter of the inhibition zone (DIZ)” value in test [1] was 0 mm; in test [2] it was 0 mm; in test [3], 0 mm; in test [4] it was 0 mm; in [5], 0 mm; in test [6] it was 11 mm. In addition, the “diameter of the inhibition zone (DIZ)” value amounted to 10 mm in test [7]; 0 mm in test [8]; 10 mm in [9]; 0 mm in test [10]; 8 mm in test [11]; 0 mm in test [12]. For the same compound, in test [13], the “diameter of the inhibition zone (DIZ)” value is listed as 0 mm.
On to `Cc1cc(C)n(-c2nc(SCC(N)=O)c(C#N)c3c2CCCC3)n1`, for which the “diameter of the inhibition zone (DIZ)” value in [1] was 10 mm; in [2], 0 mm; in [3], 0 mm; in [4], 0 mm; in test [5] it was 0 mm; in test [6] it was 0 mm. For the same compound, the “diameter of the inhibition zone (DIZ)” value in [7] is listed as 0 mm; in test [8], 0 mm; in test [9] it was 0 mm; in test [10], 8 mm; in test [11], 0 mm; in test [12], 0 mm. Moreover, the “diameter of the inhibition zone (DIZ)” value in [13] was 0 mm.
As for `CC(=O)CSc1nc(NN)c2c(c1C#N)CCCC2`, the “diameter of the inhibition zone (DIZ)” value is given as 0 mm in [1]; 0 mm in test [2]; 11 mm in test [3]; 20 mm in test [4]; 0 mm in test [5]; 12 mm in test [6]. For the same compound, the “diameter of the inhibition zone (DIZ)” value is given as 12 mm in [7]; 11 mm in test [8]; 0 mm in test [9]; 0 mm in test [10]; 8 mm in test [11]; 0 mm in test [12]. In test [13], the “diameter of the inhibition zone (DIZ)” value is reported as 0 mm.
For the compound `CC(=O)CSc1nc(-n2nc(C)cc2C)c2c(c1C#N)CCCC2`, the “diameter of the inhibition zone (DIZ)” value is given as 0 mm in test [1]; 0 mm in test [2]; 10 mm in test [3]; 17 mm in [4]; 0 mm in test [5]; 13 mm in test [6]. Moreover, the “diameter of the inhibition zone (DIZ)” value amounted to 8 mm in [7]; 0 mm in test [8]; 10 mm in test [9]; 0 mm in test [10]; 8 mm in test [11]; 0 mm in test [12]. Further, the “diameter of the inhibition zone (DIZ)” value in test [13] is listed as 0 mm.
Consider `N#Cc1c(SCC(=O)c2ccccc2)nc(NN)c2c1CCCC2`, for which the “diameter of the inhibition zone (DIZ)” value was found to be 10 mm in test [1]; 0 mm in [2]; 0 mm in test [3]; 12 mm in [4]; 0 mm in [5]; 0 mm in [6]. For the same compound, the “diameter of the inhibition zone (DIZ)” value in [7] worked out at 12 mm; in test [8], 0 mm; in [9], 0 mm; in [10], 0 mm; in test [11], 0 mm; in test [12] it was 0 mm. In addition, the “diameter of the inhibition zone (DIZ)” value in test [13] was found to be 0 mm.
Regarding `Cc1cc(C)n(-c2nc(SCC(=O)c3ccccc3)c(C#N)c3c2CCCC3)n1`, the “diameter of the inhibition zone (DIZ)” value came to 10 mm in test [1]; 0 mm in test [2]; 0 mm in [3]; 0 mm in test [4]; 0 mm in test [5]; 0 mm in test [6]. Besides, the “diameter of the inhibition zone (DIZ)” value in test [7], in test [8], in [9], in test [10], in test [11] and in [12] was 0 mm each time. The “diameter of the inhibition zone (DIZ)” value in test [13] worked out at 0 mm.
